According to ChEMBL document CHEMBL3286332, “Synthesis and radical scavenging activity of phenol-imidazole conjugates” (Bioorg Med Chem Lett, 2014):

Columns and labels:
Format in all cases: functional
[1] = Antioxidant activity assessed as hydroxyl radical scavenging activity at 5 uM after 1 hr by 2-Deoxy-D-ribose degradation assay in presence of FeCl3 and EDTA
Procedure, shortened: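 The 1 mL mixture held 10 mM KH2PO4-KOH pH 7.4, 2-deoxy-D-ribose, FeCl3 made up in 2 mM Na2EDTA, H2O2, ascorbic acid and 5 μM compound added from DMSO. It was incubated 1 h at 37 °C, then thiobarbituric acid in NaOH and trichloroacetic acid were added and it was heated 15 min at 100 °C. Absorbance was read at 535 nm. Controls: no compound (100% MDA) and no deoxyribose (blank). Triplicate.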

[2] = Antioxidant activity assessed as hydroxyl radical scavenging activity at 5 uM after 1 hr by 2-Deoxy-D-ribose degradation assay in presence of FeCl3
Procedure, shortened: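 Hydroxyl radical attack on 2-deoxy-D-ribose in 10 mM KH2PO4-KOH pH 7.4 with FeCl3 made up in buffer (no EDTA), H2O2, ascorbic acid and 5 μM compound from DMSO. Incubated 1 h at 37 °C. TBA/TCA was added, the mixture heated at 100 °C for 15 min, and MDA read at 535 nm. Result is percent protection against the compound-free control. Triplicate.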

[3] = test system: Radical scavenging activity; assay: Antioxidant activity assessed as DPPH free radical scavenging activity measured as remaining DPPH at 100 uM after 60 mins by spectrophotometric analysis relative to control
Procedure, shortened: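 100 μM compound in ethanol mixed 1:9 with 0.002% (w/v) ethanolic DPPH. Absorbance at 517 nm after 60 min, compared with an ethanol control. Value is percent of DPPH remaining, run in triplicate.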

[4] = test system: Radical scavenging activity; assay: Antioxidant activity assessed as DPPH free radical scavenging activity after 60 mins by spectrophotometric analysis
Procedure, shortened: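 Compound in ethanol, 1 to 100 μM, combined 1:9 with 0.002% (w/v) ethanolic DPPH; absorbance read at 517 nm after 60 min against an ethanol-only control. Triplicate measurements. Inhibition of discoloration expressed as percent of control; IC50 (concentration scavenging 50% of DPPH) obtained from the inhibition curve.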

[5] = test system: Radical scavenging activity; assay: Antioxidant activity assessed as DPPH free radical scavenging activity measured as remaining DPPH at 100 uM after 5 mins by spectrophotometric analysis relative to control
[6] = test system: Radical scavenging activity; assay: Antioxidant activity assessed as DPPH free radical scavenging activity measured as remaining DPPH at 10 uM after 5 mins by spectrophotometric analysis relative to control
[7] = test system: Radical scavenging activity; assay: Antioxidant activity assessed as DPPH free radical scavenging activity measured as remaining DPPH at 10 uM after 2 mins by spectrophotometric analysis relative to control

IC50 [4] | Compound | Activity [1] | Activity [2] | DPPH remaining [3] | Activity [5] | Activity [6] | Activity [7]
– | O=Cc1c(O)cc(O)cc1O | 42% | 36% | 91.2% | – | – | –
– | Cn1cnc(C#N)c1/N=C/c1c(O)cc(O)cc1O | 54% | 18% | 49.9% | – | – | –
7.3 µM | COc1ccc(-n2cnc(C#N)c2/N=C/c2ccc(O)c(O)c2O)cc1 | 57% | 25% | – | – | – | –
9.5 µM | Cc1c(C)c2c(c(C)c1O)CCC(C)(C(=O)O)O2 (centres undefined) [TROLOX] | 53% | 31% | – | – | – | –
4 µM | COc1ccc(-n2cnc(C#N)c2/N=C/c2cc(O)c(O)c(O)c2)cc1 | 51% | 42% | – | – | – | –
8.4 µM | N#Cc1ncn(-c2ccc(F)cc2)c1/N=C/c1ccc(O)c(O)c1O | 53% | 34% | – | – | – | –
7 µM | Cn1cnc(C#N)c1/N=C/c1ccc(O)c(O)c1O | 54% | 37% | – | – | – | –
– | COc1cc(C=O)ccc1O | 37% | 30% | 97.6% | – | – | –
– | COc1ccc(-n2cnc(C#N)c2/N=C/c2ccc(O)c(OC)c2)cc1 | 47% | 12% | 88.6% | – | – | –
11.6 µM | O=Cc1ccc(O)c(O)c1O | 46% | 34% | – | – | – | –
– | N#Cc1ncn(-c2ccc(O)cc2)c1/N=C/c1c(O)cc(O)cc1O | 55% | 17% | 45.9% | < 50% | – | –
4.7 µM | Cn1cnc(C#N)c1/N=C/c1cc(O)c(O)c(O)c1 | 54% | 44% | – | – | – | –
– | COc1ccc(-n2cnc(C#N)c2N)cc1 | 46% | 29% | 94.2% | – | – | –
3.8 µM | Cn1cnc(C#N)c1/N=C/c1ccc(O)c(O)c1 | 52% | 27% | – | – | – | –
4.1 µM | COc1ccc(-n2cnc(C#N)c2/N=C/c2ccc(O)c(O)c2)cc1 | 61% | 17% | – | – | – | –
– | N#Cc1ncn(-c2ccc(F)cc2)c1N | 50% | 19% | 94.1% | – | – | –
4.4 µM | N#Cc1ncn(-c2ccc(F)cc2)c1/N=C/c1ccc(O)c(O)c1 | 58% | 11% | – | – | – | –
– | Cn1cnc(C#N)c1N | 54% | 23% | 94.2% | – | – | –
6 µM | O=Cc1cc(O)c(O)c(O)c1 | 50% | 38% | – | – | – | –
3.2 µM | N#Cc1ncn(-c2ccc(O)cc2)c1/N=C/c1ccc(O)c(O)c1 | 60% | 38% | – | – | < 50% | < 50%
5.8 µM | N#Cc1ncn(-c2ccc(F)cc2)c1/N=C/c1cc(O)c(O)c(O)c1 | 54% | 30% | – | – | – | –
4.8 µM | N#Cc1ncn(-c2ccc(O)cc2)c1/N=C/c1cc(O)c(O)c(O)c1 | 49% | 51% | – | – | < 50% | < 50%
– | COc1ccc(-n2cnc(C#N)c2/N=C/c2c(O)cc(O)cc2O)cc1 | 62% | 16% | 48.3% | – | – | –
– | N#Cc1ncn(-c2ccc(O)cc2)c1N | 47% | 57% | 94.8% | – | – | –
7.2 µM | N#Cc1ncn(-c2ccc(O)cc2)c1/N=C/c1ccc(O)c(O)c1O | 38% | 28% | – | – | < 50% | –

Compound | IC50 [4] | Activity [1] | Activity [2] | DPPH remaining [3] | Activity [5] | Activity [6] | Activity [7]
O=Cc1ccc(O)c(O)c1 [PROTOCATECHUALDEHYDE] | 5.4 µM | 51% | 35% | – | – | – | –
